Laboratory results as given in paper PMC7814465 (Cell reports, 2020).
Values belong to the molecule of their own block, whether it stands above or below them. Primed or numbered codes have the meaning given here. Ends that are not written are not given here. FITC′ = fluorescein isothiocyanate

What was measured:
Impα3 (His-Impα3) = experiment: SDD-AGE oligomer formation, Impα3; assay type: biochemical, rat; conditions: 10-fold molar excess: 2 μM importin, 20 μM TMR-DPR, pH 7.5, 200 mM NaCl, 1 h RT
TNPO1 (His-TNPO1) = experiment: SDD-AGE oligomer formation, TNPO1; assay type: biochemical; conditions: 10-fold molar excess: 2 μM importin, 20 μM TMR-DPR, pH 7.5, 200 mM NaCl, 1 h RT
[1] = system: GCR2-GFP2 reporter in HeLa cells; experiment: Diffusion of reporter without NLS into nucleus; assay type: cell-based; conditions: 10 µM TMR-GR25, 2 h; three independent experiments, 43-102 cells
TNPO1 = target: T1, TNPO1 (Homo sapiens, UniProt Q92973); experiment: Pull-down from HeLa cytosol, TNPO1; assay type: binding; conditions: biotinylated peptide, western blot
T1 sequence (Q92973 1-898): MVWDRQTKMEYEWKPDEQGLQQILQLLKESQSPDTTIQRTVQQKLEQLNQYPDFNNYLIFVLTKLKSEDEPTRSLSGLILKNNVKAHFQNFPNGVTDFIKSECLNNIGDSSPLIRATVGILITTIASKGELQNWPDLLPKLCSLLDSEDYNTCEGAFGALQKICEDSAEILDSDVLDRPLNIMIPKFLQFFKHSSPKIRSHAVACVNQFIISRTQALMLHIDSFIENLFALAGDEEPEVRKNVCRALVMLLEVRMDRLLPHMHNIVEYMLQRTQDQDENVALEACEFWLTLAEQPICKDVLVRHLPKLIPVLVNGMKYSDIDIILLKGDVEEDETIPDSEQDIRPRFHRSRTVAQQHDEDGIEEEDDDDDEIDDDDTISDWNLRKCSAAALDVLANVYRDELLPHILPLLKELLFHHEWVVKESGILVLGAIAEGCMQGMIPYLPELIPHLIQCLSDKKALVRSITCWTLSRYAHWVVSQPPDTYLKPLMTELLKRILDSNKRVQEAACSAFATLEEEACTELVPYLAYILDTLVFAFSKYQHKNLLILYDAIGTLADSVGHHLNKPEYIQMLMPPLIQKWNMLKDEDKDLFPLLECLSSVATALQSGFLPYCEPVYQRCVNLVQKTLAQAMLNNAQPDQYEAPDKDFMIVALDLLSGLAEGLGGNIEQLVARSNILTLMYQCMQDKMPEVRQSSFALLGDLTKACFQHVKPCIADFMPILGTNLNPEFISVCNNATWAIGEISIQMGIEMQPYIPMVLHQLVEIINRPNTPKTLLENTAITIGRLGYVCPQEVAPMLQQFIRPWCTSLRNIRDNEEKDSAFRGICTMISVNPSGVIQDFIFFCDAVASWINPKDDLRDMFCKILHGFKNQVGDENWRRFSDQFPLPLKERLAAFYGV
In short: (§1)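 It was cleared at 21,000 g, 4°C. Cytosol was incubated under physiological buffer conditions with biotinylated DPR peptides immobilized on ovalbumin-blocked streptavidin beads, and bound NTRs were detected by western blot.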

CRM1 = experiment: Sedimentation assay, CRM1; assay type: biochemical
In short: (§2)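 Protein was 1 µM purified NTR alone, or 500 nM Impα with 500 nM Impβ. Samples were centrifuged 15 min at 21,000 g, 4°C. Equal volumes of supernatant and pellet were analysed by SDS-PAGE with Sypro-Ruby stain or western blot.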

Imp7 = experiment: Pull-down from HeLa cytosol, Imp7; assay type: binding; conditions: biotinylated peptide, western blot
In short: (§3)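 Biotin-DPR bait (5 μg per 10 μl beads) immobilised overnight with 2 mg/ml ovalbumin. Prey bound in B-buffer with 2 mg/ml BSA, washed without BSA, eluted in 2× SDS loading buffer. Two independent replicates.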

Impb = conditions: FRET sensors and bead Halo assays; ref Hayes et al., 2019; cited from earlier work
Impβ = experiment: Pull-down from HeLa cytosol, Impβ; assay type: binding; conditions: biotinylated peptide, western blot
In short: as §3

[2] = system: nuclear import of GCR2-GFP2-cNLS in HeLa cells; experiment: Hormone-induced nuclear import assay, cNLS reporter; assay type: cell-based; conditions: 10 µM TMR-GR25, 2 h; three independent experiments, 14-61 cells
In short: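 HeLa cells were passaged at least twice in DMEM with 10% dialyzed FBS and expressed the GCR2-GFP2-MBP-cNLS reporter. They were pre-incubated 2 h with 10 µM TMR-labeled DPR peptide added once to serum-free imaging medium. Import was induced with 5 µM (final) dexamethasone, and spinning-disk live imaging ran 40–50 min at 2.5-min intervals. Only peptide-positive cells were quantified. N/C ratio is given as mean ± SEM of three experiments, with area under the curve compared by unpaired t test.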

[3] = system: TDP-43 (TDP-43-Tev-MBP/MBP-Tev-TDP-43-GFP); experiment: TDP-43 condensate formation with DPRs, microscopy; assay type: biochemical; conditions: TMR-labeled DPR, equimolar (1x) or two-fold (2x), 2 μM TDP-43/TDP-43-GFP, Tev cleavage, 200 mM NaCl, pH 7.5
In short: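 Size-exclusion-purified TDP-43-MBP-His (2 μM) was mixed with substoichiometric MBP-TDP-43-GFP-His (1:4–1:5). Condensates were imaged by laser scanning confocal microscopy.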

TNPO3 = experiment: Pull-down from HeLa cytosol, TNPO3; assay type: binding; conditions: biotinylated peptide, western blot
In short: as §1

Impα3 [4] = experiment: Pull-down with purified Impα3; assay type: binding, rat; conditions: biotinylated peptide, purified Impα3, pH 7.5, 200 mM NaCl
In short: (§4)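 Streptavidin beads were blocked with 20 mg/ml ovalbumin, then loaded overnight with 5 µg biotinylated DPR peptide per reaction. 5 µg purified prey protein was added in 50 mM Tris pH 7.5, 200 mM NaCl, 1 mM MgCl2, 5% glycerol, 2 mM DTT, 2 mg/ml BSA. After washes, bound protein was eluted in SDS loading buffer and analysed by SDS-PAGE with Sypro-Ruby staining. Two independent replicates.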

Impα1 = experiment: Pull-down with purified Impα1; assay type: binding; conditions: biotinylated peptide, purified Impα1, Figure S1E
In short: as §4

Impα3 [5] = experiment: Pull-down from HeLa cytosol, Impα3; assay type: binding; conditions: biotinylated peptide, western blot
In short: as §3

GAPDH in HeLa cytosol = experiment: Sedimentation assay from HeLa cytosol, GAPDH; assay type: biochemical; conditions: highest GR/PR concentrations
[6] = system: GCR2-GFP2 reporter in cytoplasm; experiment: FRAP of cytoplasmic GCR2-GFP2 reporter; assay type: cell-based; conditions: 10 µM GR25, 2 h, dexamethasone; 34-38 cells, two independent experiments
[7] = system: Impβ (His-S-Impβ, in the absence of Impα); experiment: Sedimentation assay, Impβ alone; assay type: biochemical
In short: as §2

GST-GR25 / TDP-43 = experiment: Sedimentation of GST-GR25 with TDP-43 and NTRs; assay type: biochemical; conditions: anti-GST western blot, three independent experiments
In short: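 1 µM TDP-43-MBP-His was Tev-cleaved (20 µg/ml His-Tev, 60 min, 30°C) with or without equimolar GST-tagged DPR and/or NTRs. Samples were centrifuged 15 min at 21,000 g, 4°C. Equal volumes of supernatant and pellet were analysed by anti-GST western blot.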

[8] = system: NTRs (importins) from HeLa cytosol; experiment: Pull-down from HeLa cytosol with biotinylated DPR, NTRs; assay type: binding; conditions: immobilized biotinylated peptide, western blot
In short: as §1

TNPO1 (TEV-cleaved) = target: T2, TNPO1 (TEV-cleaved) (UniProt Q92973 1-898); experiment: fluorescence polarisation
T2 sequence (looked up): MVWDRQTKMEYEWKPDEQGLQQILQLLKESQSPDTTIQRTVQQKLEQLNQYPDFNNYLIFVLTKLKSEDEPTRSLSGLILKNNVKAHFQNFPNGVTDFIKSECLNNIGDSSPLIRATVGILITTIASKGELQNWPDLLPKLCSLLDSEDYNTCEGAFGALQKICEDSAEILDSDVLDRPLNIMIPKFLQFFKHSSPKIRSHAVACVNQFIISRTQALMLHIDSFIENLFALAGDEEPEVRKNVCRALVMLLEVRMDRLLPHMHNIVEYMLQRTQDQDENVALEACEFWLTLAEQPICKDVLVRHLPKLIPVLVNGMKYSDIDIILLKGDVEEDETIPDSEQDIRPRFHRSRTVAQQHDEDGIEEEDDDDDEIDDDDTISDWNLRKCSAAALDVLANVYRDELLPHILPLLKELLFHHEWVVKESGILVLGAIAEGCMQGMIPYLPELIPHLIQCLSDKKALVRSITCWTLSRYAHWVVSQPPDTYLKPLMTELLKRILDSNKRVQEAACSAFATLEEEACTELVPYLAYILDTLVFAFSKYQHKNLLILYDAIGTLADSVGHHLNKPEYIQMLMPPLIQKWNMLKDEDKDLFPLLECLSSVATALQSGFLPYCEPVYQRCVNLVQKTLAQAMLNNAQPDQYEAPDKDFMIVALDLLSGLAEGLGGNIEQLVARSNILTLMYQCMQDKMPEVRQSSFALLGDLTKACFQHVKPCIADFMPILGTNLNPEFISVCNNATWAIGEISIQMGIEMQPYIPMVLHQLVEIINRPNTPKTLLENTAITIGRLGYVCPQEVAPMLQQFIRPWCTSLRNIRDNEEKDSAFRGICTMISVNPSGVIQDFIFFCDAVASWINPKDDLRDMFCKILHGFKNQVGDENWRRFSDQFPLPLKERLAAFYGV

[9] = 10-fold molar excess of TMR-labeled DPR, n = 3
[10] = extremely high concentrations (up to 40x)

Molecule: TMR-PR25: tetramethylrhodamine (TMR)-labeled PR25 (PRPRPRPRPRPRPRPRPRPRPRPRPRPRPRPRPRPRPRPRPRPRPRPRPR; also: TMR label, position not given here)
oligomer formation of Impα3 (SDS-resistant) (Impα3 (His-Impα3)): oligomer formation
oligomer formation of TNPO1 (SDS-resistant) (TNPO1 (His-TNPO1)): oligomer formation

Molecule: poly-GP: non-charged DPR species; in the experiments GP25 (GPGPGPGPGPGPGPGPGPGPGPGPGPGPGPGPGPGPGPGPGPGPGPGPGP; not fully specified; also: biotin, position not given here) [reference compound]
oligomer formation of Impα3 (SDS-resistant) (Impα3 (His-Impα3)): not poly-GP
oligomer formation of TNPO1 (SDS-resistant) (TNPO1 (His-TNPO1)): not poly-GP
TDP-43 condensate formation [3]: no effect

Molecule: GST-GR25: recombinant GST fusion of GR25
solubility of GST-GR25 (GST-GR25 / TDP-43; absence of TDP-43): completely soluble
solubility of GST-GR25 (GST-GR25 / TDP-43; presence of cleaved TDP-43): moved efficiently into the pellet fraction

Molecule: TMR-GR25: tetramethylrhodamine (TMR)-labeled GR25 (GRGRGRGRGRGRGRGRGRGRGRGRGRGRGRGRGRGRGRGRGRGRGRGRGR; also: TMR label, position not given here)
oligomer formation of Impα3 (SDS-resistant) (Impα3 (His-Impα3)): oligomer formation
oligomer formation of TNPO1 (SDS-resistant) (TNPO1 (His-TNPO1)): oligomer formation

The next lines start with results.

binding in pull-down (TNPO1): bound preferentially to poly-GR
binding in pull-down (TNPO3): bound preferentially to poly-GR
direct binding in pull-down (Impα3 [4]): preferentially to poly-GR
direct binding in pull-down (Impα1): preferentially to poly-GR
Molecule: poly-GR: arginine-rich dipeptide repeat protein species; in the experiments mostly GR25
diffusion of reporter without NLS into nucleus (N/C ratio) [1]: only mildly affected
oligomer formation of Impα3 (SDS-resistant) (Impα3 (His-Impα3)): SDS-resis-tant oligomers
solubility of CRM1 (CRM1; [9]): remained mainly soluble
precipitation of CRM1, titration (CRM1; [10]): only partial or no precipitation
oligomer formation of TNPO1 (SDS-resistant) (TNPO1 (His-TNPO1)): SDS-resis-tant oligomers
binding in pull-down (Imp7): bound equally to both poly-GR and poly-PR
direct binding to Impb in vitro (Impb): direct binding
binding in pull-down (Impβ): bound equally to both poly-GR and poly-PR
nuclear import of cNLS reporter (N/C ratio) [2]: reduced nuclear import
TDP-43 condensate formation [3]: formation of condensates
binding in pull-down (Impα3 [5]): bound equally to both poly-GR and poly-PR
precipitation of GAPDH from HeLa cytosol (GAPDH in HeLa cytosol): not precipitated
mobility of GCR2-GFP2 reporter in cytoplasm (FRAP) [6]: unchanged
solubility of Impβ [7, 9]: remained mainly soluble
precipitation of Impβ, titration [7, 10]: only partial or no precipitation

binding in pull-down [8]: not to the non-charged control DPR GP25
Molecule: GP25: non-charged control DPR (GPGPGPGPGPGPGPGPGPGPGPGPGPGPGPGPGPGPGPGPGPGPGPGPGP; not fully specified; also: biotin, position not given here)

Kd (TNPO1 (TEV-cleaved)): ~200 nM
Molecule: {FITC′}-GRGRGRGRGRGRGRGRGRGRGRGRGRGRGRGRGRGRGRGRGRGRGRGRGR [FITC-GR25]

Kd (TNPO1 (TEV-cleaved)): ~200 nM
Molecule: {FITC′}-PRPRPRPRPRPRPRPRPRPRPRPRPRPRPRPRPRPRPRPRPRPRPRPRPR [FITC-PR25]
